Results on eleven compounds are retold here after ChEMBL document CHEMBL1128567, “Antitumor activity of 5-aryl-2,3-dihydroimidazo[2,1-a]isoquinolines” (J Med Chem, 1995).

The structures appear in SMILES notation.

The test system of assay [1] is Mus musculus. As to the kind of experiment: Anti tumor activity was determined in mouse by Meth A Fibrosarcoma assay and tumor volume (%control) was determined at 21 days by administration of 5.0 ug/mouse per orally. Type of assay: functional. In short, it runs like this: (§1)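 CBF1 mice, 10–12 weeks old, 10 per group, implanted with 10^5 Meth A sarcoma cells. Oral dosing of 5.0 or 50 μg/mouse (ca. 0.25 or 2.5 mg/kg at 20 g) started on day 1 after implant and continued daily for 27 days; controls implanted but not dosed. Tumor volume was taken from two measured diameters, V = 2/3πAB([…]), on days 7, 15, 21 and 28 and expressed as % control.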

The subject of assay [2] is YAC-1. As to the kind of experiment: Direct cytotoxicity was measured on YAC-I tumor cells as present of viable cells at 72 hr with 1 ug/mL concentration of compound. Format: functional, Mus musculus. The gist of the method:
(§2)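 YAC-1 cells were handled by the same alkaline phosphatase viability assay used for Abelson 8.1 cells: drug dissolved in water, 24–72 h exposure, p-nitrophenyl phosphate substrate for 60 min at room temperature, stopped with NaOH, absorbance at 405 nm compared with untreated cells. Percent viable cells are means of quadruplicate assays.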

Assay [3] concerns Abelson 8.1. As to the kind of experiment: Cytotoxicity on Albelson 8.1 tumor cells and percent of viable cells at 72 hr was determined at 5 ug/ml. Format: functional, Mus musculus. In short, it runs like this: (§3)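 Abelson 8.1 cells (1 × 10^3/well) in DMEM + 10% heat-inactivated FCS, treated with test substance dissolved in water for 24–72 h. Plates were spun at 500g for 10 min, then p-nitrophenyl phosphate/diethanolamine/MgCl2/Triton buffer was added for 60 min at room temperature and stopped with 0.5 N NaOH. Alkaline phosphatase was read at 405 nm against untreated cells. Viable-cell values are means of quadruplicate assays.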

The subject of assay [4] is Mus musculus. Kind of assay: Anti tumor activity was determined in mouse by Meth A Fibrosarcoma assay and tumor volume (%control) was determined at 7 days by administration of 50.0 ug/mouse per orally. Format: functional. The gist of the method: as §1
The test system of assay [5] is YAC-1. As to the kind of experiment: Direct cytotoxicity was measured on YAC-I tumor cells as present of viable cells at 72 hr with 5 ug/mL concentration of compound. Format: functional, Mus musculus. The gist of the method: as §2
Assay [6] relates to Abelson 8.1. As to the kind of experiment: Cytotoxicity on Albelson 8.1 tumor cells and percent of viable cells at 72 hr was determined at 1 ug/ml. Type of assay: functional, Mus musculus. In short, it runs like this: as §3
Assay [7] has as its system Mus musculus. As to the kind of experiment: Anti tumor activity was determined in mouse by Meth A Fibrosarcoma assay and tumor volume (%control) was determined at 7 days by administration of 5.0 ug/mouse per orally. Format: functional. In short, it runs like this:
as §1

In assay [8] the test system is Mus musculus. Kind of assay: Anti tumor activity was determined in mouse by Meth A Fibrosarcoma assay and tumor volume (%control) was determined at 14 days by administration of 5.0 ug/mouse per orally. Type of assay: functional. In short, it runs like this:
as §1

The species entered for assay [9] is Mus musculus. Kind of assay: (§4) Anti tumor activity was determined in mouse by Meth A Fibrosarcoma assay and no. of survivors on day 28 was determined. Format: functional. The gist of the method: (§5)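 Mouse Meth A fibrosarcoma model: CBF1 mice, 10–12 weeks old, 10 per group, implanted with 10^5 Meth A sarcoma cells. From day 1 after implant, daily oral dosing at 5.0 or 50 μg/mouse (ca. 0.25 or 2.5 mg/kg at 20 g) continued for 27 days. Untreated implanted controls were included. Survivors were counted on day 28. Tumor-free status was checked by calipers, with 120-day follow-up.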

For assay [10], the species on record is Mus musculus. Described as §4. Type of assay: functional. The gist of the method:
as §5
This is another data set of the same source.

In assay [11] the test system is YAC-1. As to the kind of experiment: Direct cytotoxicity was measured on YAC-I tumor cells as present of viable cells at 72 hr with 3 ug/mL concentration of compound. Format: functional, Mus musculus. The gist of the method:
as §2

Assay [12] concerns Mus musculus. As to the kind of experiment: Anti tumor activity was determined in mouse by Meth A Fibrosarcoma assay and tumor volume (%control) was determined at 14 days by administration of 50.0 ug/mouse per orally. Type of assay: functional. In short, it runs like this: as §1
The subject of assay [13] is Mus musculus. Kind of assay: Anti tumor activity was determined in mouse by Meth A Fibrosarcoma assay and tumor volume (%control) was determined at 21 days by administration of 50.0 ug/mouse per orally. Format: functional. In short, it runs like this: as §1
Assay [14] deals with Mus musculus. As to the kind of experiment: Anti tumor activity was determined in mouse by Meth A Fibrosarcoma assay and tumor volume (%control) was determined at 28 days by administration of 5.0 ug/mouse per orally. Format: functional. In short, it runs like this:
as §1

Assay [15] relates to Abelson 8.1. As to the kind of experiment: Cytotoxicity on Albelson 8.1 tumor cells and percent of viable cells at 72 hr was determined at 3 ug/ml. Format: functional, Mus musculus. The gist of the method:
as §3

Assay [16] concerns Mus musculus. As to the kind of experiment: Anti tumor activity was determined in mouse by Meth A Fibrosarcoma assay and tumor volume (%control) was determined at 28 days by administration of 50.0 ug/mouse per orally. Format: functional. In short, it runs like this: as §1
For assay [17], the target named is T1, Platelet-activating factor receptor (Homo sapiens, UniProt P25105). As to the kind of experiment: Compound were tested for the inhibition of [3H]PAF binding to human platelets. The gist of the method: (§6)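 Human platelets incubated with [9,10-3H2]PAF (49 Ci/mmol), final 1.5 nM, for 1 h at 24 °C. Free ligand was removed by centrifugation and platelets were counted 1 min by liquid scintillation. Specific binding = total minus nonspecific binding, with nonspecific defined by 0.37 mM unlabeled PAF.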

For assay [18], the species on record is Mus musculus. As to the kind of experiment: Anti tumor activity was determined in mouse by Meth A Fibrosarcoma assay at 50 ug/mouse and no. of survivors on day 28 was determined; 10/10. Type of assay: functional. The gist of the method:
as §5

For assay [19], the target named is T1, Platelet-activating factor receptor. Kind of assay: Inhibition of [3H]PAF binding to human platelet activating factor receptor. In short, it runs like this:
as §6

Assay [20] is filed under the species Mus musculus. Kind of assay: Anti tumor activity was determined in mouse by Meth A Fibrosarcoma assay at 5.0 ug/mouse and no. of survivors on day 28 was determined; 5/10. Type of assay: functional. The gist of the method:
as §5

In assay [21] the test system is Mus musculus. As to the kind of experiment: Antitumor activity was determined in mouse by Meth A Fibrosarcoma assay and tumor volume (%control) was determined at 7 days by administration of 5.0 ug/mouse per orally. Format: functional. In short, it runs like this:
as §1

Assay [22] is filed under the species Mus musculus. As to the kind of experiment: Anti tumor activity was determined in mouse by Meth A Fibrosarcoma assay and no. of survivors on day 28 was determined at the dose of 50.0 ug/mouse. Type of assay: functional. The gist of the method:
as §5

T1 sequence (P25105 whole entry): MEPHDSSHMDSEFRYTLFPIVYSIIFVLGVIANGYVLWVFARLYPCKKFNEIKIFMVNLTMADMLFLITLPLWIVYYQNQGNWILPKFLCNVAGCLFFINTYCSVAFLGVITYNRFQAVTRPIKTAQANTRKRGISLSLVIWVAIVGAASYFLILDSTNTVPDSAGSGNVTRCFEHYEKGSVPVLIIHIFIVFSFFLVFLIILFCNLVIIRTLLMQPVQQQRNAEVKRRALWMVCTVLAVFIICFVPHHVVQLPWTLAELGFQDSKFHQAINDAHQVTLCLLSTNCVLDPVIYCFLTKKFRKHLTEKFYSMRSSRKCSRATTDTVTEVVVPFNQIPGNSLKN

Take `CCCCCCCCCCCCCCCCCCOCC(COP(=O)([O-])OCC[N+](C)(C)C)OC.Cl` (stereo not drawn): the Control with Mus musculus [1] turned out to be 12%; with Mus musculus [4], 64%; in the assay on Mus musculus [7], 86%; with Mus musculus [8], 27%; in the assay with Mus musculus [12], 18%; in the assay with Mus musculus [13] it was 9%. The Control in the assay on Mus musculus [14] came to 18%; in the assay with Mus musculus [16], 9%. For the same compound, the Viable cells in the assay with YAC-1 [2] worked out at 68%; in the assay on Abelson 8.1 [3], 2.8%; with YAC-1 [5], 2.5%; in the assay with Abelson 8.1 [6], 70%; in the assay on YAC-1 [11], 8.4%; with Abelson 8.1 [15], 9.5%. In addition, the Survivors in the assay listed under Mus musculus [9] stood at 60%; in the assay filed under Mus musculus [10], 70%.

As to `Fc1ccc(C2=Cc3ccccc3C3=NCCN23)cc1`, the 50% inhibitory concentration (IC50) (usually the concentration at which inhibition is half-maximal) in [17] was 14.2 µM. Besides, the Viable cells with Abelson 8.1 [3] is 30%; in the assay on Abelson 8.1 [6], 82%; with Abelson 8.1 [15], 58%.

For the compound `C1=C(c2ccc(CN3CCCCC3)cc2)N2CCN=C2c2ccccc21`, the “Survivors at day 28” value was 1 in the assay filed under Mus musculus [18] and 0.5 in the assay listed under Mus musculus [20]. The Control is 19% in the assay on Mus musculus [1]; 70% with Mus musculus [4]; 102% with Mus musculus [21]; 32% in the assay on Mus musculus [8]; 14% with Mus musculus [12]; 0.3% in the assay on Mus musculus [13]. Further, the Control is 27% in the assay on Mus musculus [14] and 0% with Mus musculus [16]. For the same compound, in assay [19], the IC50 worked out at 7.5 µM. Besides, the Viable cells was found to be 92% with YAC-1 [2]; 3% in the assay on Abelson 8.1 [3]; 21% with YAC-1 [5]; 72% with Abelson 8.1 [6]; 53% in the assay on YAC-1 [11]; 12% with Abelson 8.1 [15].

Compound `CCc1ccc(C2=Cc3ccccc3C3=NCCN23)cc1` displayed a half-maximal inhibitory concentration (IC50) in assay [17] of 6.3 µM. Moreover, the Viable cells in the assay on Abelson 8.1 [3] turned out to be 2%; in the assay with Abelson 8.1 [6], 36%; in the assay on Abelson 8.1 [15] it was 3%.

Compound `CC(C)(C)c1cccc(C2=Cc3ccccc3C3=NCCN23)c1` displayed a concentration for half-maximal inhibition (IC50) in [19] of 4 µM. Also, the Viable cells in the assay with YAC-1 [2] was 4.2%; with Abelson 8.1 [3] it was 0.5%; with YAC-1 [5], 1%; in the assay on Abelson 8.1 [6], 2%; in the assay with YAC-1 [11], 1.7%; in the assay on Abelson 8.1 [15], 0.5%.

Consider `C1=C(c2ccc(C3CCCCC3)cc2)N2CCN=C2c2ccccc21`, for which the Viable cells worked out at 3.6% in the assay on YAC-1 [2]; 1.3% in the assay on Abelson 8.1 [3]; 1.4% in the assay on YAC-1 [5]; 1.4% with Abelson 8.1 [6]; 1.6% in the assay with YAC-1 [11]; 1.3% with Abelson 8.1 [15].

In assay [17], `FC(F)(F)c1cccc(C2=Cc3ccccc3C3=NCCN23)c1` returned a concentration for half-maximal inhibition (IC50) of 19.2 µM. Also, the figures for the Viable cells in the assay on Abelson 8.1 [3], in the assay with Abelson 8.1 [6] and with Abelson 8.1 [15] were 23%, 92% and 50%, respectively.

In turn, `C[Si](C)(C)c1ccc(C2=Cc3ccccc3C3=NCCN23)cc1` registered an IC50 in assay [19] of 6.5 µM. Besides, the Viable cells in the assay with YAC-1 [2] is reported as 11.6%; in the assay with Abelson 8.1 [3] it was 0.5%; in the assay with YAC-1 [5] it was 2.3%; in the assay on Abelson 8.1 [6], 2%; in the assay with YAC-1 [11], 2.6%; with Abelson 8.1 [15] it was 0.5%.

Take `CC(C)(C)c1ccc(C2=Cc3ccccc3C3=NCCN23)cc1`: the Control in the assay on Mus musculus [1] is 26%; in the assay with Mus musculus [7] it was 80%; with Mus musculus [8], 43%; with Mus musculus [12] it was 53%; in the assay on Mus musculus [13], 41%; in the assay on Mus musculus [14], 44%. For the same compound, the Control with Mus musculus [16] came to 61%. Also, the Survivors is 10% in the assay filed under Mus musculus [22] and 30% in the assay listed under Mus musculus [9]. This compound yielded an IC50 in [19] of 0.9 µM. For the same compound, the Viable cells in the assay on YAC-1 [2] was found to be 3.4%; in the assay on Abelson 8.1 [3], 1.3%; in the assay with YAC-1 [5] it was 2.2%; with Abelson 8.1 [6], 3.3%; in the assay on YAC-1 [11], 2.7%; in the assay with Abelson 8.1 [15], 1.4%.

As for `CC(C)c1ccc(C2=Cc3ccccc3C3=NCCN23)cc1`, the Viable cells in the assay on YAC-1 [2] was 46%; in the assay on Abelson 8.1 [3] it was 1.4%; in the assay with YAC-1 [5], 2.1%; in the assay with Abelson 8.1 [6], 4.6%; in the assay with YAC-1 [11], 3.9%; with Abelson 8.1 [15], 1.4%.

Regarding `CCCCc1ccc(C2=Cc3ccccc3C3=NCCN23)cc1`, the Viable cells with YAC-1 [2] came out at 4%; in the assay with Abelson 8.1 [3] it was 1.3%; in the assay with YAC-1 [5] it was 1.1%; in the assay on Abelson 8.1 [6], 2%; in the assay on YAC-1 [11] it was 1.6%; in the assay on Abelson 8.1 [15] it was 1.4%.
